Test results reported in ChEMBL document CHEMBL4330087, “Synthesis, antimicrobial activity, attenuation of aminoglycoside resistance in MRSA, and ribosomal A-site binding of pyrene-neomycin conjugates” (Eur J Med Chem, 2019).
Activity calls are given as the source filed them. No cut-off for these calls is given here.

Assays:
Ribosomal RNA A-site [1] = assay: Displacement of F-NEO from human mitochondrial rRNA-A site after 10 to 20 mins by fluorescence assay relative to NEO; format: nucleic-acid assay; set-up: concentration or dose not given beside the values
How it was run: (§1)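 100 nM F-NEO:A-site complex in 10 mM HEPES, 50 mM NaCl, 0.04 mM EDTA, pH 7.0, mixed with ligand and incubated 10-20 min at room temperature. Fluorescence read at ex 485/em 525 nm, in duplicate. Percent binding was computed from the intensities of ligand-treated complex, complex without ligand, and complex with neomycin.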

Staphylococcus aureus [2] = assay: Antibacterial activity against methicillin-resistant Staphylococcus aureus SU-5 at 6.25 uM after 15 to 20 hrs by CLSI protocol based microdilution assay relative to control; format: functional
How it was run: (§2)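 Exponential-phase cultures were exposed to 6.25 μM compound in duplicate with neomycin as reference, at 37 °C in a humidified incubator for 15-20 h. Broth and culture controls received sterile water with 1% DMSO. Percent growth inhibition was calculated against the growth and background controls.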

[3] = tested on: Staphylococcus epidermidis; assay: Antibacterial activity against NEO-sensitive Staphylococcus epidermidis 12384 at 6.25 uM after 15 to 20 hrs by CLSI protocol based microdilution assay relative to control; format: functional
How it was run: (§3)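 Single-concentration screen at 6.25 μM against exponential-phase cultures, in duplicate, with NEO as reference. Enterococcus was grown in BHI broth, M. smegmatis in TS broth with 0.05% Tween 80, and all other strains in TS broth. The 1% DMSO water vehicle was added to broth (background) and culture (growth control). Incubation was 37 °C, humidified, 15-20 h. Result is percent growth inhibition.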

Staphylococcus aureus [4] = assay: Antibacterial activity against methicillin-resistant Staphylococcus aureus M0602 at 6.25 uM after 15 to 20 hrs by CLSI protocol based microdilution assay relative to control; format: functional; how it was run: as §2
[5] = Inhibition of APH(3')-1a (unknown origin)
Ribosomal RNA A-site [6] = assay: Displacement of F-NEO from Escherichia coli rRNA-A site after 10 to 20 mins by fluorescence assay; format: nucleic-acid assay
How it was run: (§4)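 A 100 nM F-NEO:A-site RNA complex in 10 mM HEPES, 50 mM NaCl, 0.04 mM EDTA, pH 7.0 was titrated with 2-fold dilutions of ligand from 20 to 0.009 μM, or from 60 or 40 μM for weaker ligands. Incubated 10-20 min at room temperature, fluorescence read at ex 485/em 525 nm. IC50 from dose-response curve fit.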

[7] = tested on: Mycolicibacterium smegmatis; assay: Antibacterial activity against NEO-sensitive Mycobacterium smegmatis at 6.25 uM after 15 to 20 hrs by CLSI protocol based microdilution assay relative to control; format: functional; how it was run: as §3
Ribosomal RNA A-site [8] = assay: Displacement of F-NEO from human cytosolic rRNA-A site after 10 to 20 mins by fluorescence assay; format: nucleic-acid assay; how it was run: as §4
Ribosomal RNA A-site [9] = assay: Displacement of F-NEO from human mitochondrial rRNA-A site after 10 to 20 mins by fluorescence assay; format: nucleic-acid assay; how it was run: as §4
Streptococcus pyogenes = assay: Antibacterial activity against NEO-resistant Streptococcus pyogenes C203 at 6.25 uM after 15 to 20 hrs by CLSI protocol based microdilution assay relative to control; format: functional; how it was run: as §2
Enterococcus faecium = assay: Antibacterial activity against NEO-intermediate sensitive Enterococcus faecium BM4105-RF at 6.25 uM after 15 to 20 hrs by CLSI protocol based microdilution assay relative to control; format: functional; how it was run: as §3
[10] = Inhibition of AAC(2')-1c (unknown origin)
Ribosomal RNA A-site [11] = assay: Displacement of F-NEO from Escherichia coli rRNA-A site after 10 to 20 mins by fluorescence assay relative to NEO; format: nucleic-acid assay; set-up: concentration or dose not given beside the values; how it was run: as §1
Staphylococcus aureus [12] = assay: Antibacterial activity against NEO-sensitive Staphylococcus aureus 25923 at 6.25 uM after 15 to 20 hrs by CLSI protocol based microdilution assay relative to control; format: functional; how it was run: as §3
[13] = Inhibition of AAC(6')-1e (unknown origin)
Ribosomal RNA A-site [14] = assay: Displacement of F-NEO from human cytosolic rRNA-A site after 10 to 20 mins by fluorescence assay relative to NEO; format: nucleic-acid assay; set-up: concentration or dose not given beside the values; how it was run: as §1
Pseudomonas aeruginosa = assay: Antibacterial activity against NEO-resistant Pseudomonas aeruginosa 27853 at 6.25 uM after 15 to 20 hrs by CLSI protocol based microdilution assay relative to control; format: functional; how it was run: as §2
Homo sapiens [15] = organism: Homo sapiens; assay: Displacement of F-NEO from human mitochondrial rRNA-A site C1410U mutant after 10 to 20 mins by fluorescence assay relative to NEO; set-up: concentration or dose not given beside the values; how it was run: as §1
Homo sapiens [16] = organism: Homo sapiens; assay: Displacement of F-NEO from human mitochondrial rRNA-A site A1490G mutant after 10 to 20 mins by fluorescence assay relative to NEO; how it was run: as §1
Klebsiella pneumoniae = assay: Antibacterial activity against Klebsiella pneumoniae NR-151410 at 6.25 uM after 15 to 20 hrs by CLSI protocol based microdilution assay relative to control; format: functional; how it was run: as §3
Escherichia coli = assay: Antibacterial activity against NEO-sensitive Escherichia coli harboring TolC mutant at 6.25 uM after 15 to 20 hrs by CLSI protocol based microdilution assay relative to control; format: functional; how it was run: as §2
Staphylococcus aureus [17] = assay: Antibacterial activity against NEO-sensitive Staphylococcus aureus harboring NorA mutant at 6.25 uM after 15 to 20 hrs by CLSI protocol based microdilution assay relative to control; format: functional; how it was run: as §2
Enterococcus faecalis = assay: Antibacterial activity against NEO-intermediate sensitive Enterococcus faecalis ATCC 29212 at 6.25 uM after 15 to 20 hrs by CLSI protocol based microdilution assay relative to control; format: functional; how it was run: as §3
Bacillus anthracis = assay: Antibacterial activity against NEO-sensitive Bacillus anthracis BA852 at 6.25 uM after 15 to 20 hrs by CLSI protocol based microdilution assay relative to control; format: functional; how it was run: as §2
Listeria monocytogenes = assay: Antibacterial activity against NEO-sensitive Listeria monocytogenes ATCC 19115 at 6.25 uM after 15 to 20 hrs by CLSI protocol based microdilution assay relative to control; format: functional; how it was run: as §3
[18] = Inhibition of AAC(3)-4 (unknown origin)
Klebsiella oxytoca = assay: Antibacterial activity against NEO-sensitive Klebsiella oxytoca HM-625 at 6.25 uM after 15 to 20 hrs by CLSI protocol based microdilution assay relative to control; format: functional; how it was run: as §3
Staphylococcus aureus [19] = assay: Antibacterial activity against methicillin-resistant Staphylococcus aureus A960649 at 6.25 uM after 15 to 20 hrs by CLSI protocol based microdilution assay relative to control; format: functional; how it was run: as §2
Staphylococcus aureus [20] = assay: Antibacterial activity against methicillin-resistant Staphylococcus aureus 33591 at 6.25 uM after 15 to 20 hrs by CLSI protocol based microdilution assay relative to control; format: functional; how it was run: as §2
[21] = Inhibition of APH(2\")-1a (unknown origin)
Acinetobacter baumannii = assay: Antibacterial activity against NEO-sensitive Acinetobacter baumannii ATCC 19606 at 6.25 uM after 15 to 20 hrs by CLSI protocol based microdilution assay relative to control; format: functional, ATCC 19606 = CIP 70.34 = JCM 6841; how it was run: as §3
[22] = Inhibition of Eis (unknown origin)
[23] = Displacement of F-NEO from human mitochondrial rRNA-A site C1410U mutant after 10 to 20 mins by fluorescence assay; how it was run: as §4

Structure (SMILES)	inhibition (Ribosomal RNA A-site [1]) [%]	Activity (Staphylococcus aureus [2])	Activity [3] [%]	Activity (Staphylococcus aureus [4])	inhibition [5]	IC50 (Ribosomal RNA A-site [6]) [nM]	Activity [7] [%]	IC50 (Ribosomal RNA A-site [8]) [nM]	IC50 (Ribosomal RNA A-site [9]) [nM]	Activity (Streptococcus pyogenes)	Activity (Enterococcus faecium) [%]	inhibition [10]	inhibition (Ribosomal RNA A-site [11]) [%]	Activity (Staphylococcus aureus [12]) [%]	inhibition [13]	inhibition (Ribosomal RNA A-site [14]) [%]	Activity (Pseudomonas aeruginosa) [%]	inhibition (Homo sapiens [15]) [%]	inhibition (Homo sapiens [16]) [%]	Activity (Klebsiella pneumoniae) [%]	also measured
NC[C@@H]1O[C@H](O[C@H]2[C@@H](O)[C@H](O[C@@H]3[C@@H](O)[C@H](N)C[C@H](N)[C@H]3O[C@H]3O[C@H](CN)[C@@H](O)[C@H](O)[C@H]3N)O[C@@H]2CSCCNC(=O)CCc2ccc3ccc4cccc5ccc2c3c45)[C@H](N)[C@@H](O)[C@@H]1O	88	inactive	56	inactive	Active	191	29	204	211	35%	26	Active	88	29	Active	91	10	86	65	18	Activity (Escherichia coli): inactive; Activity (Staphylococcus aureus [17]): inactive; Activity (Enterococcus faecalis): 10%; Activity (Bacillus anthracis): inactive; Activity (Listeria monocytogenes): inactive; inhibition [18]: Active; Activity (Klebsiella oxytoca): 14%; Activity (Staphylococcus aureus [19]): 19%; Activity (Staphylococcus aureus [20]): 16%; inhibition [21]: Active; Activity (Acinetobacter baumannii): 8%; inhibition [22]: Active; IC50 [23]: 147 nM
NC[C@@H]1O[C@H](O[C@H]2[C@@H](O)[C@H](O[C@@H]3[C@@H](O)[C@H](N)C[C@H](N)[C@H]3O[C@H]3O[C@H](CN)[C@@H](O)[C@H](O)[C@H]3N)O[C@@H]2CSCCNC(=O)Cc2ccc3ccc4cccc5ccc2c3c45)[C@H](N)[C@@H](O)[C@@H]1O	102	39%	81	32%	Active	95	43	97	90	inactive	15	Active	101	48	Active	114	0	103	102	23	Activity (Escherichia coli): 100%; Activity (Staphylococcus aureus [17]): 60%; Activity (Enterococcus faecalis): 20%; Activity (Bacillus anthracis): 100%; Activity (Listeria monocytogenes): 52%; inhibition [18]: Active; Activity (Klebsiella oxytoca): 16%; Activity (Staphylococcus aureus [19]): 7%; Activity (Staphylococcus aureus [20]): 0%; inhibition [21]: Active; Activity (Acinetobacter baumannii): 6%; inhibition [22]: Active; IC50 [23]: 70 nM
NC[C@@H]1O[C@H](O[C@H]2[C@@H](O)[C@H](O[C@@H]3[C@@H](O)[C@H](N)C[C@H](N)[C@H]3O[C@H]3O[C@H](CN)[C@@H](O)[C@H](O)[C@H]3N)O[C@@H]2CNC(=O)CCCc2ccc3ccc4cccc5ccc2c3c45)[C@H](N)[C@@H](O)[C@@H]1O	89	22%	80	19%	Active	170	38	200	465	23%	0	Active	99	12	Active	99	11	103	88	12	Activity (Escherichia coli): 54%; Activity (Staphylococcus aureus [17]): 43%; Activity (Enterococcus faecalis): 0%; Activity (Bacillus anthracis): 23%; Activity (Listeria monocytogenes): 22%; inhibition [18]: Active; Activity (Klebsiella oxytoca): 5%; Activity (Staphylococcus aureus [19]): 35%; Activity (Staphylococcus aureus [20]): 23%; inhibition [21]: Active; Activity (Acinetobacter baumannii): 5%; inhibition [22]: Active; IC50 [23]: 149 nM
